Experimental data: article PMC12214485 (Scientific Reports, 2025)

Assay: DPPH free radical scavenging assay
Method in brief: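 Each well held test compound and DPPH (added as 150 µM solution, half the well volume), made up with methanol. Incubated 30 min at room temperature, then absorbance read at 517 nm. Percent inhibition was calculated from blank and sample absorbances. Ascorbic acid served as reference. Three independent experiments were run, each in triplicate.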

With `O=C1O[C@H]([C@@H](O)CO)C(O)=C1O` [Vitamin C, Ascorbic acid] the antioxidant activity was 95.1571 ± 0.057 µg/mL.
